From PubChem
Hits are enriched below; roughly 5.9% of the tested compounds scored in any of these assays.
IDH1 R132H inh: inhibitors of IDH1 R132H reductase, primary screen, biochemical, plate reader, single point | 0.18% of 70,000 active | inhibition, % at 10 µM | AID 624101, 2012 | diaphorase/resazurin fluorescence, 60 min | Isocitrate dehydrogenase [NADP] cytoplasmic (Homo sapiens), O75874; in the data active means inhibition above about 34%; inconclusive means no clear call, values can overlap the other calls; inactive means below about 11%;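 further: 0% = DMSO and 100% = no enzyme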
Target sequence (O75874 whole entry R132H): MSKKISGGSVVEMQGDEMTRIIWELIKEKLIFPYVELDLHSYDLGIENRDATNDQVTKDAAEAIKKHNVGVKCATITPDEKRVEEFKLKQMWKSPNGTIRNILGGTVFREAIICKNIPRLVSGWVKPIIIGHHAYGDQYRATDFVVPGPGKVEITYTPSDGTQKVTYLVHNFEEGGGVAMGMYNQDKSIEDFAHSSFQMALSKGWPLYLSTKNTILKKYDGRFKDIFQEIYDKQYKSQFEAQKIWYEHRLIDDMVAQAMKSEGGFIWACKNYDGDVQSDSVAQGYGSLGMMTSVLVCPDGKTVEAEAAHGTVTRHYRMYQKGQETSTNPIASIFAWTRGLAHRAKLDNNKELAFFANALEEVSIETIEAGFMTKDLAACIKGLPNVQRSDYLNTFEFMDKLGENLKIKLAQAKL
Pf Dd2 growth: P. falciparum Dd2 growth inhibitors, primary screen, SYBR Green fluorescence, single dose replicates; 72 h; stronger effect = lower value; activity change, % at 10 µM; 2.3% of 94,000 active; in the data active means activity change below about -80%; inconclusive means no clear call, values can overlap the other calls
KDM4C inh: inhibitors of GASC-1 (KDM4C) histone demethylase, primary screen, biochemical, single concentration HTS. AID 720574, 2013. inhibition, % at 12.5 µM. GST-KDM4C 2-372, H3K9me3 peptide, LANCE TR-FRET. Lysine-specific demethylase 4C (Homo sapiens), Q9H3R0. 0.15% of 96,000 active;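 active means mean replicate inhibition above about 25%, with at least 55% of replicates also reaching it, limit read from the data, passing the limit was not always enough; inconclusive means only one of those two conditions met; inactive means neither condition met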
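System – N-terminal GST-fused human GASC-1 (KDM4C) fragment, residues 2-372 · Input – enzyme final amount 10 nM · Technique – LANCE TR-FRET, Eu antibody, ULight-streptavidin, EDTA, ex 340 nm, em 618/671 nm · Medium – HEPES buffer, pH 7.5, plus ascorbate · Incubation – enzyme reaction 30 min, then detection 60 min, both room temperature · Reagent – H3K9me3 peptide with Fe(II)/2OG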
T cruzi growth-1: T. cruzi intracellular proliferation inhibitors, primary screen, cell-based, beta-gal Tulahuen parasites, NIH3T3 host, luminescence; T. cruzi beta-gal in NIH3T3, GalScreen luminescence, 90 h; inhibition, % at 8.34 µM; 5.9% of 77,000 active; AID 624255, 2012;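 active means mean inhibition above about 93%, with at least 55% of replicates each passing it, limit read from the data, passing the limit was not always enough; inconclusive means only one of those two conditions holds; inactive means neither condition holds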
T cruzi growth-2: T. cruzi intracellular proliferation inhibitors, confirmation, cell-based, NIH3T3 host, beta-gal parasite, luminescence, cherry-pick. shares compounds with T cruzi growth-1. T. cruzi beta-gal in NIH3T3, GalScreen luminescence, 90 h. inhibition, % at 8.35 µM. 72% of 5,600 active. AID 651739, 2012;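 active means mean replicate inhibition above about 95% and at least 55% of replicates individually reaching it, limit read from the data; inconclusive means only one of the two criteria is met; inactive means neither criterion is met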
T cruzi growth-3: inhibitors of intracellular T. cruzi replication, confirmation, NIH3T3 host cells, beta-gal parasites, cherry-pick, set 2; shares compounds with T cruzi growth-1; T. cruzi beta-gal in NIH3T3, GalScreen luminescence, 90 h; inhibition, % at 2.09 µM; 21% of 5,600 active; AID 651740, 2012;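 active means mean inhibition above about 95%, with at least 55% of replicates also reaching it, limit read from the data; inconclusive means meets just one of the two conditions; inactive means meets neither condition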;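 further: plate controls were neutral control median for no effect and positive control median for full effect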
NIH3T3 tox: cytotoxicity in mouse NIH/3T3 fibroblasts, confirmation, cytotoxicity control for T. cruzi proliferation inhibitor project, cell-based, cherry-pick, single point; 14% of 5,600 active; NIH/3T3 viability, CellTiter-Glo ATP luminescence, 90 h; shares compounds with T cruzi growth-1; AID 651742, 2012; cytotoxicity (signal decrease), % at 8.35 µM;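 active means mean signal decrease across replicates above about 35% based on untreated-well scatter, with enough replicates individually passing, limit read from the data; inconclusive means no rule stated though some were filed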;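 further: 0% = median of neutral control wells and 100% = median of positive control wells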
3T3 cytotox 2: NIH/3T3 fibroblast cytotoxicity, confirmation, cytotoxicity control, cell-based, cherry-pick, single point, set 2. AID 651744, 2012. 56% of 5,600 active. NIH/3T3 viability, CellTiter-Glo ATP luminescence, 90 h. inhibition, % at 24.9 µM. shares compounds with T cruzi growth-1;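 active means mean loss of cell viability signal at or above a set limit, and enough replicates individually reaching it; inconclusive means meets only the mean limit or only the replicate share; inactive means meets neither condition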;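 further: 0% = median of neutral control wells and 100% = median of positive control wells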
Starred values were filed as active, the others as inactive; ? = inconclusive; nt = no result shown; ! = a repeat was not active.

SMILES	IDH1 R132H inh	Pf Dd2 growth	KDM4C inh	T cruzi growth-1	T cruzi growth-2	T cruzi growth-3	NIH3T3 tox	3T3 cytotox 2
COc1ccc(CN(C)C[C@H]2Oc3ccc(NS(=O)(=O)c4ccc(C)cc4)cc3CC(=O)N([C@H](C)CO)C[C@@H]2C)cc1	-3.1	-8.1	1.9	nt	nt	nt	nt	nt
C[C@@H]1CCCCO[C@@H](CN(C)C(=O)Nc2ccc(F)cc2)[C@@H](C)CN([C@H](C)CO)C(=O)c2cc(NC(=O)Nc3ccc(C(F)(F)F)cc3)ccc2O1	nt	12.5	-1.1	90.6	nt	nt	nt	nt
Cc1cc(C)c(NC(=O)CSc2nnc(-c3cccnc3)s2)c([N+](=O)[O-])c1	-0.4	nt	nt	nt	nt	nt	nt	nt
Cc1ccc(S(=O)(=O)N(CC(N)=O)c2ccc(Cl)c(Cl)c2)cc1	-0.2	nt	nt	nt	nt	nt	nt	nt
Cc1ccc(S(=O)(=O)N(C)C[C@H]2Oc3c(NC(=O)c4nc5ccccc5s4)cccc3C(=O)N([C@@H](C)CO)C[C@H]2C)cc1	1.4	-56.1	0.9	95.8	nt	nt	nt	nt
O=C(CN1C(=O)C2C3C=CC(C4CC34)C2C1=O)Nc1ccc(Oc2ccccc2)cc1 (stereo not drawn)	-0.6	nt	nt	nt	nt	nt	nt	nt
N#Cc1ccc(-c2ccc3c(c2)[C@@H]2[C@@H](CCN2C(=O)Cc2ccccc2)[C@@H](CO)N3)cc1	nt	-59.7	0.6	98.5*	100.2*	100.4*	7.8	39.9*
COCCN(C[C@@H]1N[C@@H](CO)[C@@H]1c1ccc(-c2cccc(F)c2)cc1)C(C)=O	nt	1.7	1.8	104.6*	101.5*	38.8	-22.0	13.8
C/C=C/c1ccc([C@@H]2[C@@H](CO)N3CCCCN(C(=O)Nc4cc(F)ccc4F)C[C@@H]23)cc1	nt	-43.2	-2.1	78.7	nt	nt	nt	nt
C[C@@H]1CCCCO[C@@H](CN(C)C(=O)CCC(F)(F)F)[C@@H](C)CN([C@H](C)CO)C(=O)c2cc(N(C)C)ccc2O1	-3.0	-14.2	2.2	98.9*!	60.7	10.1	0.8	-51.8
C[C@@H]1CCCCO[C@@H](CN(C)S(=O)(=O)c2ccccc2)[C@@H](C)CN([C@H](C)CO)C(=O)c2cc(NC(=O)Nc3ccc(C(F)(F)F)cc3)ccc2O1	1.1	-71.3	0.4	55.9	nt	nt	nt	nt
CC(C)CC#Cc1ccc2c(c1)O[C@H](CN(C)Cc1cccnc1)[C@H](C)CN([C@H](C)CO)S2(=O)=O	16.5	nt	-2.0	106.1*	104.3*	81.8	31.6	103.3*
CS(=O)(=O)N1[C@@H](C#N)[C@H](c2ccc(C#CC3CCCC3)cc2)[C@@H]1CO	nt	17.3	-2.1	?	80.3	16.0	-11.3	-1.4
C[C@@H]1CN([C@H](C)CO)C(=O)c2c(c3ccccc3n2C)-c2ccccc2CO[C@H]1CN(C)Cc1ccccc1C(F)(F)F	nt	-63.0	-9.8	nt	nt	nt	nt	nt
C[C@@H]1CCCCO[C@H](CN(C)C(=O)Nc2ccc(C(F)(F)F)cc2)[C@@H](C)CN([C@@H](C)CO)C(=O)c2cc(NC(=O)NC3CCCCC3)ccc2O1	nt	-89.5*	-2.2	121.2*	105.0*	115.3*	-1.1	18.1
O=C(c1ccc(F)cc1)N1CCCCN2[C@H](C1)[C@H](c1ccc(-c3ccc(F)cc3)cc1)[C@@H]2CO	nt	-5.7	nt	92.7	nt	nt	nt	nt
C[C@@H]1CN([C@H](C)CO)C(=O)c2cccc(NC(=O)C3CCOCC3)c2O[C@H]1CN(C)C(=O)Nc1cccc2ccccc12	nt	9.7	0.1	102.9*	82.4	-30.0	11.6	?
O=C(C[C@H]1C[C@@H]2c3cc(NC(=O)Nc4ccc(C(F)(F)F)cc4)ccc3O[C@@H]2[C@H](CO)O1)NCc1ccc(Cl)cc1	-0.4	1.6	0.0	?	107.7*	49.2	21.7	-3.6
